From ChEMBL document CHEMBL1806443, “Novel imidazo[4,5-b]pyridine and triaza-benzo[c]fluorene derivatives: synthesis, antiproliferative activity and DNA binding studies” (Eur J Med Chem, 2011) come the findings set out here.

Data set [1] has as its system WI-38. The experiment in a line: Antiproliferative activity against human WI38 cells after 72 hrs by MTT assay. It counts as cell-based. To be noted: Homo sapiens, WI-38, 72 h. Put shortly:
(§1)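 Monolayer cells in DMEM with 10% FBS, 2 mM L-glutamine, penicillin and streptomycin at 37 °C, 5% CO2. Seeded at 3000-6000 cells/well by doubling time on day 0. Five 10-fold dilutions (0.01–100 µM) were added and incubated 72 h. MTT read-out, converted to percentage growth. IC50 by linear regression between bracketing concentrations. Quadruplicate points, three independent experiments, ANOVA/Tukey p<0.05.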
For orientation: Tetrazolium assays rely on reduction of a dye to a coloured formazan, in cell work by metabolically active cells.

Data set [2] deals with Nucleic Acid. The data set is described as follows: Binding affinity to calf thymus DNA assessed as change in melting temperature at compound to polynucleotide ratio of 0.1 by UV-VIS spectroscopic analysis. It counts as nucleic-acid assay. To be noted: Bos taurus. Put shortly: (§2)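 ct-DNA alone or with compound at set r = [compound]/[polynucleotide], in cacodylate buffer pH 7.0, I = 0.05 mol dm^-3. Absorbance at 260 nm followed against temperature, ligand absorbance subtracted, curves normalized. Tm is the transition midpoint, from the first-derivative maximum or by tangent method. ΔTm = Tm(complex) − Tm(free DNA), mean of ≥2 runs, error ±0.5 °C.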

For data set [3], the system named is MIA PaCa-2. The experiment in a line: Cytostatic activity against human MIAPaCa2 cells at 1 to 10 uM after 72 hrs by MTT assay. The class given is functional, cell-based. Put shortly:
(§3)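 Monolayers in DMEM with 10% FBS, 2 mM L-glutamine, penicillin and streptomycin (37 °C, 5% CO2) were seeded at 3000–6000 cells/well on day 0. Five 10-fold dilutions (0.01–100 µM) were added, followed by 72-h incubation and MTT read-out. Absorbances were converted to percentage growth by the NIH formulae. Each point was run in quadruplicate in three experiments; ANOVA with Tukey test.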

Data set [4] has as its system Nucleic Acid. The experiment in a line: Binding affinity to calf thymus DNA assessed as appearance of weak positive CD band at compound to DNA ratio of > 0.3 and 350 to 400 nm wavelength by circular dichroism spectroscopy. To be noted: Bos taurus. It counts as nucleic-acid assay. Put shortly: (§4)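 CD spectra of ct-DNA (1.0 × 10^-5 mol dm^-3, as phosphate) titrated with compound at 25 °C. Sodium cacodylate buffer pH 7.0, I = 0.05 mol dm^-3, 1 cm quartz cuvette. DNA band (~274–275 nm) and induced bands above 300 nm followed versus r = [compound]/[ct-DNA].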
Background: CD spectra are sensitive to the conformation of chiral molecules.

Data set [5] relates to Nucleic Acid. The data set is described as follows: Binding affinity to calf thymus DNA assessed as hypochromic changes at 360 nm wavelength by UV-Vis spectrophotometric titrations. To be noted: Bos taurus. It counts as nucleic-acid assay. An outline of the steps: (§5)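 UV/Vis titration: aliquots of ct-DNA (concentration as phosphate) added to compound solution in sodium cacodylate buffer pH 7.0, I = 0.05 mol dm^-3, 1 cm quartz cuvettes. Hypochromism followed at band maxima. Compound absorbance linear up to 2.0 × 10^-5 mol dm^-3. Binding data fitted by the Scatchard equation.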

For data set [6], the system named is WI-38. The experiment in a line: Cytostatic activity against human WI38 cells at 1 to 10 uM after 72 hrs by MTT assay. The class given is ADME, cell-based. To be noted: wi-38, 72 h. Put shortly: as §3
Data set [7] has as its system HeLa. The experiment in a line: Antiproliferative activity against human HeLa cells after 72 hrs by MTT assay. It counts as functional, cell-based. Conditions: Homo sapiens, HeLa, 72 h. An outline of the steps:
as §1

Data set [8] relates to Nucleic Acid. The experiment in a line: Binding affinity to calf thymus DNA assessed as change in melting temperature at compound to polynucleotide ratio of 0.3 by UV-VIS spectroscopic analysis. To be noted: Bos taurus. It counts as nucleic-acid assay. An outline of the steps:
as §2

The subject of data set [9] is Nucleic Acid. The data set is described as follows: Binding affinity to calf thymus DNA assessed as hypochromic changes at 327 nm wavelength by UV-Vis spectrophotometric titrations. It counts as nucleic-acid assay. Conditions: Bos taurus. An outline of the steps:
as §5

The subject of data set [10] is HEp-2. The experiment in a line: Cytostatic activity against human Hep2 cells at 1 to 10 uM after 72 hrs by MTT assay. The class given is functional, cell-based. Put shortly: as §3
The test system of data set [11] is Nucleic Acid. The data set is described as follows: Binding affinity to calf thymus DNA assessed as change in melting temperature at compound to polynucleotide ratio of 0.2 by UV-VIS spectroscopic analysis. To be noted: Bos taurus. It counts as nucleic-acid assay. An outline of the steps: as §2
Data set [12] has as its system MCF7. The data set is described as follows: Antiproliferative activity against human MCF7 cells after 72 hrs by MTT assay. The class given is functional, cell-based. To be noted: Homo sapiens, MCF7, 72 h. An outline of the steps: as §1
For data set [13], the system named is Nucleic Acid. The experiment in a line: Binding affinity to calf thymus DNA assessed as hypochromic changes at 342 nm wavelength by UV-Vis spectrophotometric titrations. The class given is nucleic-acid assay. Conditions: Bos taurus. An outline of the steps:
as §5

For data set [14], the system named is MIA PaCa-2. The experiment in a line: Antiproliferative activity against human MIAPaCa2 cells after 72 hrs by MTT assay. It counts as functional, cell-based. Conditions: Homo sapiens, MIA PaCa-2, 72 h. An outline of the steps:
as §1

For data set [15], the system named is HEp-2. The data set is described as follows: Antiproliferative activity against human Hep2 cells after 72 hrs by MTT assay. The class given is functional, cell-based. To be noted: Homo sapiens, HEp-2, 72 h. An outline of the steps:
as §1

The test system of data set [16] is Nucleic Acid. The experiment in a line: Binding affinity to calf thymus DNA assessed as change in melting temperature at compound to polynucleotide ratio of 0.5 by UV-VIS spectroscopic analysis. The class given is nucleic-acid assay. To be noted: Bos taurus. An outline of the steps: as §2
For data set [17], the system named is Nucleic Acid. The data set is described as follows: Binding affinity to calf thymus DNA assessed as appearance of weak, negative CD band at 325 nm wavelength by circular dichroism spectroscopy. The class given is nucleic-acid assay. To be noted: Bos taurus. Put shortly: as §4
Data set [18] concerns SK-BR-3. The experiment in a line: Cytostatic activity against human SKBR3 cells at 1 to 10 uM after 72 hrs by MTT assay. The class given is functional, cell-based. Put shortly: as §3
The subject of data set [19] is SW-620. The data set is described as follows: Cytostatic activity against human SW620 cells at 1 to 10 uM after 72 hrs by MTT assay. The class given is functional, cell-based. Put shortly: as §3
Data set [20] relates to SW-620. The data set is described as follows: Antiproliferative activity against human SW620 cells after 72 hrs by MTT assay. It counts as functional, cell-based. Conditions: Homo sapiens, SW-620, 72 h. An outline of the steps:
as §1

Data set [21] has as its system SK-BR-3. The experiment in a line: Antiproliferative activity against human SKBR3 cells after 72 hrs by MTT assay. To be noted: Homo sapiens, SK-BR-3, 72 h. It counts as functional, cell-based. Put shortly: as §1
Data set [22] concerns MCF7. The data set is described as follows: Cytostatic activity against human MCF7 cells at 1 to 10 uM after 72 hrs by MTT assay. It counts as functional, cell-based. Put shortly:
as §3

Data set [23] relates to HeLa. The experiment in a line: Cytostatic activity against human HeLa cells at 1 to 10 uM after 72 hrs by MTT assay. It counts as functional, cell-based. An outline of the steps:
as §3

The subject of data set [24] is Nucleic Acid. The experiment in a line: Binding affinity to calf thymus DNA assessed as fluorescence quenching at compound to DNA ratio of 0.20 by fluorimetric titrations. The class given is nucleic-acid assay. To be noted: Bos taurus. An outline of the steps: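 Fluorimetric titration: portions of ct-DNA (sonicated, filtered, concentration as phosphate) added to compound in cacodylate buffer pH 7.0, I = 0.05 mol dm^-3. Emission 350–600 nm, sample absorbance <0.05 at excitation, mostly DNA excess (r < 0.1). Ks and n = [bound compound]/[DNA phosphate] by non-linear least-squares Scatchard fitting.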

Data set [25] deals with Nucleic Acid. The data set is described as follows: Binding affinity to calf thymus DNA assessed as UV/Vis spectral change at compound to DNA ratio of 0.24 by UV/Vis titrations. Conditions: Bos taurus.
For data set [26], the system named is Nucleic Acid. The data set is described as follows: Binding affinity to calf thymus DNA assessed as appearance of weak, negative induced CD band at > 300 nm wavelength by circular dichroism spectroscopy. The class given is nucleic-acid assay. Conditions: Bos taurus. An outline of the steps:
as §4

Data set [27] concerns Nucleic Acid. The data set is described as follows: Binding affinity to calf thymus DNA assessed as hypochromic changes at 343 nm wavelength by UV-Vis spectrophotometric titrations. The class given is nucleic-acid assay. To be noted: Bos taurus. Put shortly: as §5
Data set [28] has as its system Nucleic Acid. The experiment in a line: Binding affinity to calf thymus DNA assessed as hypochromic changes at 330 nm wavelength by UV-Vis spectrophotometric titrations. The class given is nucleic-acid assay. To be noted: Bos taurus. Put shortly: as §5

Structures are written as SMILES. pIC50: −log10 of the molar value. Calls of active or inactive are those of the source. The rule behind the calls is not given here.

A word on the pIC50: it is the IC50 on a negative log10 scale, so that one unit is a factor of ten. Usually ΔTm stands for the shift of the melting midpoint relative to a reference. For `C[n+]1cccc2c1nc1ccc3ccccc3n12.[I-]`, the pIC50 is 5.20 in data set [1]; 5.12 in data set [7]; 5.12 in data set [12]; 5.07 in data set [14]; 4.88 in [15]; 4.83 in data set [20]. The pIC50 in data set [21] is 5.45. The shift in melting temperature (ΔTm) in data set [2] is 1.6 °C; in data set [8] it was 4.25 °C; in [11], 2.6 °C; in data set [16], 6.1 °C. The outcome in [3], in data set [4], in [10], in data set [17], in data set [18] and in data set [19] was Active. The result in data set [22] and in [23] was Active. Further, the Activity was 38% in data set [5], “Toxic” in [6], 28% in data set [9] and 37% in [13]. The log Ks in [24] was found to be 4.9.

Regarding `Nc1ccc2c(ccc3nc4ncccc4n32)c1`, the ΔTm in [2] came to 0.7 °C; in data set [8] it was 0.2 °C; in data set [11], 1.4 °C; in data set [16] it was 1.3 °C. Besides, the outcome in data set [3], in data set [10], in [18], in data set [19], in data set [22] and in [23] was Active. Besides, in data set [25], the log Ks was 4.6. Also, the result in data set [26] was inactive. Further, the results for the Activity in data set [27] and in data set [28] were 18% and 26%, respectively.
